Published values from different studies.

SMILES	assay	test system	setting	measurement	value
C[C@H]1Oc2cc(cnc2N)-c2c(nn(C)c2C#N)CN(C)C(=O)c2ccc(F)cc21	–	male Sprague-Dawley rat, plasma	oral, 5 mg/kg, single dose	Vd/F	20 L/kg
O=c1c2ccc(OCc3cccc(C(F)(F)F)c3)cc2[nH]c2ccc(Cl)c(F)c12	metabolic stability	mouse, liver microsomes	1 µM, pH 7.4	microsomal CLint	0.59 µL/min/mg
CC(C)c1cc(C(=O)NCCN2CCCC2)c2cnn(C(C)C)c2n1	metabolic stability	mouse, liver microsomes	–	scaled CLint	195 mL/min/kg
CN(C)CCOc1ccc2c(=O)c3c([nH]c2c1)CCCC3	metabolic stability	mouse, liver microsomes	1 µM, pH 7.4	microsomal CLint	40.4 µL/min/mg
Cc1cc(S(=O)(=O)NC2CC(N3CCN(CC4CCN(c5cccc6c5n(C)c(=O)n6C5CCC(=O)NC5=O)CC4)C4(CC4)C3)C2)ccc1Nc1ncc(C(F)(F)F)c(N2CCC[C@](C)(O)C2)n1 (some centres unmarked)	–	rat, plasma	intravenous, 2 mg/kg	Vd	82 L/kg
CCCN(CCC)CCOc1ccc2c(=O)c3c([nH]c2c1)CCCC3	metabolic stability	mouse, liver microsomes	1 µM, pH 7.4	microsomal CLint	51.9 µL/min/mg
CC1(C)NC(=O)N(c2ccc(F)c(F)c2)C1=O	metabolic stability	mouse, liver microsomes	–	microsomal CLint	7 µL/min/mg
CC(C)c1cc(C(=O)NCCN)c2cnn(C(C)C)c2n1	metabolic stability	mouse, liver microsomes	–	scaled CLint	< 38 mL/min/kg
O=c1c2c([nH]c3ccc(Oc4ccc(OC(F)(F)F)cc4)cc13)CCCC2	metabolic stability	mouse, liver microsomes	1 µM, pH 7.4	microsomal CLint	39 µL/min/mg
O=C1NC(CF)(CF)C(=O)N1c1ccc(F)c(C(F)(F)F)c1	metabolic stability	mouse, liver microsomes	–	microsomal CLint	< 7 µL/min/mg
CNCCNC(=O)c1cc(C(C)C)nc2c1cnn2C(C)C	metabolic stability	mouse, liver microsomes	–	scaled CLint	694 mL/min/kg
Cc1cc(S(=O)(=O)NC2CC(N3CCN(CC4CCN(c5ccc6c(c5F)n(C)c(=O)n6C5CCC(=O)NC5=O)CC4)CC3)C2)ccc1Nc1ncc(C(F)(F)F)c(N2CCCC(C)(O)C2)n1 (centres unmarked)	–	rat, plasma	intravenous, 2 mg/kg	Vd	18 L/kg
CC(C)n1ncc2c(C(=O)NCC3(C)CNC3)cc(C3CC3)nc21	metabolic stability	mouse, liver microsomes	–	scaled CLint	< 38 mL/min/kg
Cc1cc(S(=O)(=O)N[C@]2(C)C[C@H](N3CCN(CC4CCN(c5ccc6c(c5F)n(C)c(=O)n6C5CCC(=O)NC5=O)CC4)CC3)C2)ccc1Nc1ncc(C(F)(F)F)c(N2CCC[C@](C)(O)C2)n1 (some centres unmarked)	–	rat, plasma	intravenous, 2 mg/kg	Vd	42 L/kg
